What was measured:
[1] = (§1) Tested for cytotoxic activity against monkey kidney cells(BSC-1) cells.; format: functional, cell-based; settings: Cercopithecidae
In short: (§2)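 Cytotoxicity was scored visually on uninfected HFF or BSC-1 cells within the plaque-reduction plates. Drug-induced cytopathology was graded 0 to 4+ at 35- and 60-fold magnification on the day of staining for plaque enumeration.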

[2] = system: Human betaherpesvirus 5; assay: Tested for antiviral activity against human cytomegalovirus (HCMV) by means of plaque reduction assay.; format: functional, organism-based
In short: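 HFF monolayers (MEM(E), 10% FBS) were inoculated with about 50 PFU of a plaque-purified Towne strain HCMV isolate in 0.2 mL. Test compounds were included in the overlay medium and plaques counted. IC50 came from a linear regression of percent inhibition versus log concentration. Positive controls ran in all assays, with sets rejected if the control deviated >1.5 SD.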

[3] = system: HFF; assay: Tested for cytotoxic activity against human foreskin fibroblasts (HFF) cells.; format: functional, cell-based; in short: as §2
[4] = system: Human alphaherpesvirus 1; assay: Tested for antiviral activity against herpes simplex virus-1(HSV-1) by means of plaque reduction assay.; format: functional, organism-based
In short: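 Monolayer BSC-1 cells (MEM with Earle's salts, 10% FBS) infected with about 100 PFU HSV-1 strain S-148 in 0.2 mL inoculum. Compounds were dissolved in the overlay medium and plaques counted. IC50 was taken from a linear regression of percent inhibition against log concentration. An acyclovir or ganciclovir positive control was run in every assay, and sets deviating >1.5 SD were rejected.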

[5] = Tested for cytotoxic activity against human neoplastic cell line(KB cells).; format: functional, cell-based
In short: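 KB cells were grown in MEM with Hank salts and 5% FBS. Inhibition of radioactive precursor incorporation into DNA, RNA and protein was measured. IC50s were obtained by regression of percent inhibition against log concentration, and the three values were averaged.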

[6] = system: BSC-1; assay: as §1; format: functional, cell-based, Cercopithecidae; settings: Chlorocebus aethiops; in short: as §2

| Compound | IC50 [1] | IC50 [2] | IC50 [3] | IC50 [4] | IC50 [5] | IC50 [6] |
| --- | --- | --- | --- | --- | --- | --- |
| COC(=N)c1nn(COCCO)c2ncnc(N)c12 | > 100 µM | > 100 µM | > 100 µM | > 100 µM | – | – |
| NC(=S)c1nn(COCCO)c2ncnc(N)c12 | 100 µM | 2.5 µM | 55 µM | 9 µM | 24 µM | – |
| CC(=O)OCCOCn1nc(C#N)c2c(N)ncnc21 | > 100 µM | > 100 µM | > 100 µM | > 100 µM | 54 µM | – |
| N#Cc1nn(COCCO)c2ncnc(N)c12 | > 100 µM | > 100 µM | > 100 µM | > 100 µM | – | – |
| NC(=O)c1nn(COCCO)c2ncnc(N)c12 | > 100 µM | > 100 µM | > 100 µM | > 100 µM | > 100 µM | – |
| N#Cc1nnc2nc[nH]c(N)c1-2 | – | 68 µM | > 100 µM | 16 µM | – | > 100 µM |
| Nc1nc2c(ncn2COCCO)c(=O)[nH]1 [ACYCLOVIR] | > 100 µM | – | > 100 µM | – | > 100 µM | – |
| Nc1nc2c(ncn2COC(CO)CO)c(=O)[nH]1 [GANCICLOVIR] | > 100 µM | – | > 100 µM | – | 1000 µM | – |
